Experimental findings from paper PMC3164867 (Journal of medicinal chemistry, 2009) are described below.

For series [1], the system named is Molt-4 (T-cell lymphoma) or Raji tumors (B-cell lymphoma). The series is classed as in vivo, nude mice. A digest of the protocol:
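Athymic Nu/Nu mice, 4–6 weeks old, bore sc Molt-4 or Raji (1 × 10^7 cells, right upper back) and A549 (1 × 10^6 cells, left upper back), studied at 10–15 mm. Under pentobarbital ip anesthesia, Cy5.5-conjugated test compound given iv by tail vein; serial NIRF imaging 5 min–120 h (10 nmol), 30 s exposures. Ex vivo organs and tumors at 24 h (0.25 or 1 nmol); ROI mean intensity minus heart background.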

The next series is described as follows: Solubility. It is filed as physicochemical. The conditions noted are these: preliminary evidence.
For a further series, the target named is activated α4β1 integrin (Homo sapiens, UniProt P05556+P13612). It is filed as cell-based. The conditions noted are these: for potency (in words): SAR summary, Molt-4 cell adhesion.
Setting [2] is: iv tail vein, nude mice with Molt-4 or Raji and A549 xenografts, NIRF imaging.

activated α4β1 integrin, sequence (P13612 34-1032): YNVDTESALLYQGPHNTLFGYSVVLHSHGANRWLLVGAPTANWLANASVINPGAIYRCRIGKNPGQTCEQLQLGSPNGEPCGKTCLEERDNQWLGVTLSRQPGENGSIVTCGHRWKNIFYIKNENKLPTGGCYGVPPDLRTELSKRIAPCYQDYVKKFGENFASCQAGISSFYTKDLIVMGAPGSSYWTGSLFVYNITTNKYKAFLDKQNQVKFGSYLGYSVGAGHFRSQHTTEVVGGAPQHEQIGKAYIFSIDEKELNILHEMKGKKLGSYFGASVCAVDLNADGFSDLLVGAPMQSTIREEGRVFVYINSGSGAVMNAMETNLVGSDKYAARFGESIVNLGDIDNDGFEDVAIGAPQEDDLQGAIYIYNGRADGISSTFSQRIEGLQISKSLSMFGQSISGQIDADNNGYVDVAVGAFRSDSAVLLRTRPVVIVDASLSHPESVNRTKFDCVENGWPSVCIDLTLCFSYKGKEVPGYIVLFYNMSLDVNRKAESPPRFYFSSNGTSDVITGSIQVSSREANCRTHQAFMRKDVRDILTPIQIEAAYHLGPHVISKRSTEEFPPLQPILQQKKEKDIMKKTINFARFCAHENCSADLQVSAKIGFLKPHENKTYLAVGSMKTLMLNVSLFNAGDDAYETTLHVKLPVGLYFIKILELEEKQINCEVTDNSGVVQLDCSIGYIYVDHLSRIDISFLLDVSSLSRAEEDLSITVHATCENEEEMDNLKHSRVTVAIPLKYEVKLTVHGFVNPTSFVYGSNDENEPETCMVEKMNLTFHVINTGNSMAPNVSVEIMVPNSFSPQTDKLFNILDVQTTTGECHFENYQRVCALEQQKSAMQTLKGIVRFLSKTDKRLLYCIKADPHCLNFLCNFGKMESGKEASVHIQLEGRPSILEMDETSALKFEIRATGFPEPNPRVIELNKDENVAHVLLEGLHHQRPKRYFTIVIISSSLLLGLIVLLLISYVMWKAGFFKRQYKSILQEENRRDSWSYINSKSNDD
activated α4β1 integrin, sequence (P05556 21-798): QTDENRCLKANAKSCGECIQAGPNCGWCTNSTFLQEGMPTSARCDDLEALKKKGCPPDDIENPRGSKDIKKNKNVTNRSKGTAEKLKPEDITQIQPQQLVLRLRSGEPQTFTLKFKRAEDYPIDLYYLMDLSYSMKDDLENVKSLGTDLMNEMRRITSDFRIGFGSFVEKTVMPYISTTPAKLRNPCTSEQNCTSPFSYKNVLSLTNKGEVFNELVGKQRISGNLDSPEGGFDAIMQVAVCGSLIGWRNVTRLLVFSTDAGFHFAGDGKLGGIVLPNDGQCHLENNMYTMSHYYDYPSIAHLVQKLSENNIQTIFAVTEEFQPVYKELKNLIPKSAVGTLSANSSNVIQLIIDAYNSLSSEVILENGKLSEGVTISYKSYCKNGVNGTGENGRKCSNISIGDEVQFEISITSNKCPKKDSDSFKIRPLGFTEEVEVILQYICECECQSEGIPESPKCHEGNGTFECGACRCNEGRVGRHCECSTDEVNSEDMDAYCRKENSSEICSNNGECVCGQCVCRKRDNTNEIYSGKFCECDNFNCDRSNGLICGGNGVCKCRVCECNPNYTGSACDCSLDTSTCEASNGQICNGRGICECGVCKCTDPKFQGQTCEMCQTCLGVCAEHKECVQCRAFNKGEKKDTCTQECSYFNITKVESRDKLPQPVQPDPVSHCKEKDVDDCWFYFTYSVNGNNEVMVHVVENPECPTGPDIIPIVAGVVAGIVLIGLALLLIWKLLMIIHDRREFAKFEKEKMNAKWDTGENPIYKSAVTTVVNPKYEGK

“2-(1E,3E,5E)-5-3-(R)-1-(1-(R)-2-(R)-2-[2-(4-(benzo[d]thiazol-2-ylamino)phenyl)\acetamido]-6-(E)-3-(pyridin-3-yl)acrylamido)hexanamido)-5-carboxypentanamido)cyclohexyl)-27-carbamoyl-1,9,13,21,25,33-hexaoxo-5,17-dioxa-2,8,14,20,26,32-hexa-azaheptatriacontan-37-yl)-1,1-dimethyl-6,8-disulfonato-1H-benzo[e]indol-2(3H)-ylid-ene)penta-1,3-dienyl)-3-ethyl-1,1-di-methyl-1H-benzo[e]indolium-6,8-disulfonate [Compound 6-Cy5.5]”: the “organ signal (in words)” value in series [1] (ex vivo NIRF of organs) is “low liver, muscle, lung, and spleen signal”. In series [1] (ex vivo NIRF, preliminary, compared with 1-Cy5.5), the “kidney:tumor ratio (in words)” value was “improvement in the kidney:tumor ratio”. In series [1] (setting [2]), the “tumor uptake first observed post injection” value is on record as 5 min and the “tumor uptake persisted post injection” value is recorded as “up to 120 h”. Further, the “solubility (in words)” value in the series “Solubility” is on record as “improved solubility”.

With `NC(=O)C1(NC(=O)[C@H](CCCC(=O)O)NC(=O)[C@H](CCCCNC(=O)/C=C/c2cccnc2)NC(=O)Cc2ccc(Nc3nc4ccccc4[nH]3)cc2)CCCCC1` [Compound 2, reference compound], the “potency relative to bisaryl urea 1 (fold less potent)” value at activated α4β1 integrin (compared with 1) was found to be 10 fold.

The IC50 is the concentration that gives 50% inhibition. High values mean weaker potency, low ones greater potency. Consider `NC(=O)C1(NC(=O)[C@@H](CCCC(=O)O)NC(=O)[C@@H](CCCCNC(=O)/C=C/c2cccnc2)NC(=O)c2cccc(Nc3nc4cc(Br)ccc4[nH]3)c2)CCCCC1` [Compound 3], for which 30 nM corresponded to half-maximal inhibition against activated α4β1 integrin (IC50).

Regarding `Cc1ccc2[nH]c(Nc3ccc(C(=O)N[C@H](CCCCNC(=O)/C=C/c4cccnc4)C(=O)N[C@H](CCCC(=O)O)C(=O)NC4(C(N)=O)CCCCC4)cc3)nc2c1` [Compound 5], on activated α4β1 integrin, the IC50 amounted to 490 nM and the “potency (in words)” value is listed as “mid nM potency”.

On to `NC(=O)C1(NC(=O)[C@@H](CCCC(=O)O)NC(=O)[C@@H](CCCCNC(=O)/C=C/c2cccnc2)NC(=O)Cc2ccc(Nc3nc4ccccc4s3)cc2)CCCCC1` [Compound 6, (R)-5-(R)-[2-{2-[4-(Benzothiazol-2-ylamino)-phenyl]acetylamino}-6-(E)-(3-pyridin-3-yl-acryloylamino)hexanoylamino]-5-(1-carbamoylcyclo-hexylcarbamoyl)pentanoic Acid], for which, at activated α4β1 integrin, the “potency (in words)” value is reported as “equipotent to 1”.

In the case of `Cc1cccc2oc(Nc3ccc(CC(=O)N[C@H](CCCCNC(=O)/C=C/c4cccnc4)C(=O)N[C@H](CCCC(=O)O)C(=O)NC4(C(N)=O)CCCCC4)cc3)nc12` [Compound 7], at activated α4β1 integrin, the “potency (in words)” value was “low nM potency”.

As to `Cc1cccc2oc(Nc3ccc(C(=O)N[C@H](CCCCNC(=O)/C=C/c4cccnc4)C(=O)N[C@H](CCCC(=O)O)C(=O)NC4(C(N)=O)CCCCC4)cc3)nc12` [Compound 9], the “potency (in words)” value on activated α4β1 integrin is “complete loss of potency”.

`NC(=O)C1(NC(=O)[C@@H](CCCC(=O)O)NC(=O)[C@@H](CCCCNC(=O)/C=C/c2cccnc2)NC(=O)c2ccc(Nc3nc4ccccc4o3)cc2)CCCCC1` [Compound 10]: the “potency (in words)” value on activated α4β1 integrin is given as “complete loss of potency”.

On to `NC(=O)C1(NC(=O)[C@@H](CCCC(=O)O)NC(=O)[C@@H](CCCCNC(=O)/C=C/c2cccnc2)NC(=O)c2ccc(Nc3nc4ccccc4s3)cc2)CCCCC1` [Compound 11], for which the “potency (in words)” value on activated α4β1 integrin is “mid nM potency”.
